From ChEMBL document CHEMBL1250450, “Well-defined regions of the Plasmodium falciparum reticulocyte binding protein homologue 4 mediate interaction with red blood cell membrane” (J Med Chem, 2010)
Activity calls are given as the source filed them. Residues, ends and D or L forms follow the SMILES beside them.

Legend:
Homo sapiens [1] = organism: Homo sapiens; assay: Binding affinity to RBC membrane receptor in human RBC assessed as specific binding activity measured as ratio of specifically bound peptide/added peptide by gamma counter
How it was run: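 1 × 10^8 healthy-donor RBCs incubated in triplicate with four rising concentrations of 125I-peptide (0-560 nM), with or without unlabeled peptide, then washed in HBS (pH 7.4) and gamma-counted. Specific binding (total minus nonspecific) plotted against added peptide; the slope is the specific binding activity. The HABP cutoff is ≥2%.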

Homo sapiens [2] = organism: Homo sapiens; assay: Binding affinity to RBC membrane receptor in 150 uU/mL neuraminidase pretreated human RBC relative to untreated RBC
How it was run: (§1)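 Human RBCs (60% hematocrit) treated 1 h at 37 °C with neuraminidase (150 μU/mL), chymotrypsin (1 mg/mL) or trypsin (1 mg/mL). Standard radiolabeled-peptide binding then run on treated cells at 20% hematocrit. Binding expressed relative to untreated RBCs set as 100%.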

Homo sapiens [3] = organism: Homo sapiens; assay: Binding affinity to RBC membrane receptor in 1 mg/mL chymotrypsin pretreated human RBC relative to untreated RBC; how it was run: as §1
Homo sapiens [4] = organism: Homo sapiens; assay: Binding affinity to RBC membrane receptor in 1 mg/mL trypsin pretreated human RBC relative to untreated RBC; how it was run: as §1
Homo sapiens [5] = organism: Homo sapiens; assay: Binding affinity of radio labeled compound to 32 kDa RBC membrane receptor in human RBC cross-linked with bis-(sulfosuccinimidyl)suberate by autoradiography using SDS-PAGE
How it was run: (§2)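 Radioiodinated peptide (chloramine-T method) incubated with 2.1 × 10^7 human RBCs, then cross-linked with BS3 (1 mg/mL) for 1 h at 4 °C. Reaction stopped with Tris-HCl. Membranes lysed (Tris/NaCl/EDTA/PMSF), mixed with Laemmli buffer, spun 15000g for 15 min, resolved on 12% SDS-PAGE against prestained markers.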

Homo sapiens [6] = organism: Homo sapiens; assay: Binding affinity of radio labeled compound to 25 kDa RBC membrane receptor in human RBC cross-linked with bis-(sulfosuccinimidyl)suberate by autoradiography using SDS-PAGE; how it was run: as §2
Homo sapiens [7] = organism: Homo sapiens; assay: Binding affinity of radio labeled compound to 22 kDa RBC membrane receptor in human RBC cross-linked with bis-(sulfosuccinimidyl)suberate by autoradiography using SDS-PAGE; how it was run: as §2
Homo sapiens [8] = organism: Homo sapiens; assay: Binding affinity of radio labeled compound to 20 kDa RBC membrane receptor in human RBC cross-linked with bis-(sulfosuccinimidyl)suberate by autoradiography using SDS-PAGE; how it was run: as §2
Plasmodium falciparum [9] = assay: Antiplasmodial activity against Plasmodium falciparum FCB2 assessed as inhibition of merozoite invasion of human erythrocytes at 200 uM after 18 hrs using hydroethidine staining by flow cytometry; assay type: functional; conditions: FCB2, 18 h
How it was run: (§3)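 Schizont-synchronized P. falciparum FCB-2 cultures incubated in triplicate with peptide (100 and 200 μM) using normal RBCs or, for the neuraminidase line, neuraminidase-treated RBCs. 37 °C for 18 h under 5% O2, 5% CO2, 90% N2. Cells washed with PBS, hydroethidine-labeled, read by flow cytometry (FL2). Inhibition controls were EGTA- and chloroquine-treated infected RBCs; uninfected RBCs served as invasion control.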

Plasmodium falciparum [10] = assay: Antiplasmodial activity against Plasmodium falciparum FCB2 assessed as inhibition of merozoite invasion of neuraminidase pretreated human erythrocytes at 200 uM after 18 hrs using hydroethidine staining by flow cytometry; assay type: functional; how it was run: as §3
[11] = Binding affinity to RBC membrane receptor in human RBC assessed as dissociation constant by gamma counter
How it was run: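 Saturation assay: 7.5 × 10^7 human RBCs incubated in triplicate with 125I-peptide over 0-2200 nM, with or without 6 nmol unlabeled peptide. Cells washed in HBS and counted by gamma counter. Kd, Hill coefficient and sites per cell came from Hill analysis.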

Plasmodium falciparum [12] = assay: Antiplasmodial activity against Plasmodium falciparum FCB2 assessed as inhibition of merozoite invasion of human erythrocytes at 1.85 mg/mL after 18 hrs using hydroethidine staining by flow cytometry; assay type: functional; set-up: scale not given: the % may be the effect or the level left; how it was run: as §3
Plasmodium falciparum [13] = assay: Antiplasmodial activity against Plasmodium falciparum FCB2 assessed as inhibition of merozoite invasion of human erythrocytes at 0.93 mg/mL after 18 hrs using hydroethidine staining by flow cytometry; assay type: functional; set-up: scale not given: the % may be the effect or the level left; how it was run: as §3
Plasmodium falciparum [14] = assay: Antiplasmodial activity against Plasmodium falciparum FCB2 assessed as inhibition of merozoite invasion of human erythrocytes at 1.9 mg/mL after 18 hrs using hydroethidine staining by flow cytometry; assay type: functional; set-up: scale not given: the % may be the effect or the level left; how it was run: as §3

Row | Molecule | Activity (Homo sapiens [1]) | Activity (Homo sapiens [2]) | Activity (Homo sapiens [3]) | Activity (Homo sapiens [4]) | Activity (Homo sapiens [5]) | Activity (Homo sapiens [6]) | Activity (Homo sapiens [7]) | Activity (Homo sapiens [8]) | inhibition at 200 µM (Plasmodium falciparum [9]) | inhibition at 200 µM (Plasmodium falciparum [10]) | Kd [11] | Activity (Plasmodium falciparum [12]) | Activity (Plasmodium falciparum [13]) | Activity (Plasmodium falciparum [14])
1 | H-QEKNTLAQFLYNADIKKYID-OH | > 2% | 110% | 0.01% | 1.01% | Active | Active | Active | Active | 38% | 53% |  |  |  | 
2 | H-QEQNRIYNELQNKIKQIKNV-OH | > 2% | 93% | 102% | 32% | Active | Active | Active | Active | 85% | 88% | 880 nM |  |  | 
3 | H-YNKNNIKDIYQQFKNIQQQL-OH | > 2% | 153% | 114% | 87% | Active | Active | Active | Active | 46% | 49% | 400 nM |  |  | 
4 | H-LNFTHKTIQQILQQQYKNNT-OH | > 2% | 94.9% | 79.7% | 43% |  |  |  |  | 45% | 47% | 850 nM |  |  | 
5 | H-CIQIKKKVDELYNIYDQLFK-OH | > 2% | 80.7% | 53.3% | 75.2% | Active | Active | Active | Active | 46% | 50% |  |  |  | 
6 | H-LFDYTHLWDNAQFTRTKENI-OH | > 2% | 166% | 31.4% | 24.9% |  |  |  |  | 50% | 58% | 1200 nM |  |  | 
7 | H-KHIVNKIQENFKLNQNKYIH-OH | > 2% | 115% | 132% | 94.1% |  |  |  |  | 51% | 51% | 590 nM |  |  | 
8 | H-LNTILHRNEQTKNATRSYNM-OH | > 2% | 92.2% | 22.5% | 43.9% |  |  |  |  | 47% | 46% | 850 nM |  |  | 
9 | CCN(CC)CCCC(C)Nc1ccnc2cc(Cl)ccc12 (stereo unspecified) [CHLOROQUINE] |  |  |  |  |  |  |  |  |  |  |  | 97% | 96% | 
10 | H-YDKLNEHVINNLYTKSKDSL-OH | > 2% | 312% | 26.3% | 16.7% |  |  |  |  | 43% | 39% | 480 nM |  |  | 
11 | CC[C@H](C)[C@H](NC(=O)[C@H](Cc1cnc[nH]1)NC(=O)[C@H](CO)NC(=O)[C@@H]1CCCN1C(=O)[C@H](CCC(N)=O)NC(=O)[C@@H](NC(=O)[C@@H](N)CC(C)C)[C@@H](C)CC)C(=O)N[C@@H](Cc1cnc[nH]1)C(=O)N[C@@H](CC(C)C)C(=O)N[C@@H](Cc1cnc[nH]1)C(=O)N[C@@H](CCCCN)C(=O)N[C@@H](CCSC)C(=O)N[C@@H](CCCCN)C(=O)N[C@@H](CC(C)C)C(=O)N1CCC[C@H]1C(=O)N[C@H](C(=O)N[C@H](C(=O)N[C@@H](CCC(N)=O)C(=O)N[C@@H](CCC(N)=O)C(=O)N[C@@H](CCC(N)=O)C(=O)N[C@@H](Cc1ccc(O)cc1)C(=O)O)[C@H](C)O)[C@@H](C)CC | > 2% | 152% | 209% | 79.4% |  |  |  |  | 48% | 43% |  |  |  | 
12 | H-KIMQNIQQTTNRLKINIKKIY-OH | > 2% | 129% | 60.1% | 15.2% |  |  |  |  | 54% | 46% | 750 nM |  |  | 
13 | CC[C@H](C)[C@H](NC(=O)[C@H](CC(=O)O)NC(=O)[C@H](CC(=O)O)NC(=O)[C@@H](NC(=O)[C@H](Cc1ccc(O)cc1)NC(=O)[C@H](CCCCN)NC(=O)[C@H](CCCCN)NC(=O)[C@@H](NC(=O)[C@H](CC(N)=O)NC(=O)[C@@H](NC(=O)[C@@H](N)CS)[C@@H](C)O)[C@@H](C)CC)[C@@H](C)O)C(=O)N[C@@H](CS)C(=O)N[C@@H](CC(C)C)C(=O)N[C@@H](CO)C(=O)N[C@H](C(=O)N[C@@H](CCCCN)C(=O)N1CCC[C@H]1C(=O)N[C@@H](CCCCN)C(=O)N[C@@H](C)C(=O)N[C@@H](CC(C)C)C(=O)O)[C@@H](C)CC (H-CTNIKKYTDDICLSIKPKAL-OH) | > 2% | 101% | 52.8% | 172% | Active | Active | Active | Active | 52% | 47% | 870 nM |  |  | 
14 | H-MLSIFQDTKYGKHKNQQILS-OH | > 2% | 200% | 93.2% | 93% |  |  |  |  | 52% | 42% |  |  |  | 
15 | H-QIYKNELKDRIKETQTKINL-OH | > 2% | 128% | 288% | 0.03% | Active | Active | Active | Active | 47% | 49% | 590 nM |  |  | 
16 | O=C(O)CN(CCOCCOCCN(CC(=O)O)CC(=O)O)CC(=O)O [EGTAZIC ACID] |  |  |  |  |  |  |  |  |  |  |  |  |  | 90%
